Reference: ChEMBL document CHEMBL1144550, “Molecular probes of DNA bulges: functional assay and spectroscopic analysis” (Bioorg Med Chem, 2007)
pKd: −log10 of the molar value. The source made the active and inactive calls. The rule behind the calls is not given here.

Legend:
[1] = Effect on DNA binding assessed as binding to HT3GGTT synthetic oligo sequence code by measuring fluorescence quenching due to GC base pairs next to bulge in bulge binding assay; design: species or system Homo sapiens
Outline: (§1)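 Dissociation constants for a panel of 17 synthetic bulged oligos, taken from changes in drug fluorescence in emission spectra (excitation 360 nm, emission 480 nm) at 5 °C. Binding appears either as quenching or as stimulation of drug fluorescence. Values are given with standard deviations.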

[2] = Effect on DNA binding assessed as binding to HT3AGTA synthetic oligo sequence code by measuring fluorescence stimulation due to AT base pairs next to bulge in bulge binding assay; design: species or system Homo sapiens; outline: as §1
[3] = Effect on DNA binding assessed as binding to HT3GATC synthetic oligo sequence code by measuring fluorescence quenching due to GC base pairs next to bulge in bulge binding assay; design: species or system Homo sapiens; outline: as §1
[4] = Effect on DNA binding assessed as binding to HT3GGTA synthetic oligo sequence code by measuring fluorescence stimulation due to AT base pairs next to bulge in bulge binding assay; design: species or system Homo sapiens; outline: as §1
[5] = Effect on DNA binding assessed as binding to HT3AGTC synthetic oligo sequence code by measuring fluorescence stimulation due to AT base pairs next to bulge in bulge binding assay; design: species or system Homo sapiens; outline: as §1
[6] = Effect on DNA binding assessed as binding to HT3AGTT synthetic oligo sequence code by measuring fluorescence stimulation due to AT base pairs next to bulge in bulge binding assay; design: species or system Homo sapiens; outline: as §1
[7] = Effect on DNA binding assessed as binding to DA12:BA14 synthetic oligo sequence code by measuring fluorescence stimulation due to AT base pairs next to bulge in bulge binding assay; design: species or system Homo sapiens; outline: as §1
[8] = Effect on DNA binding assessed as binding to HT3CGTA synthetic oligo sequence code by measuring fluorescence stimulation due to AT base pairs next to bulge in bulge binding assay; design: species or system Homo sapiens; outline: as §1
[9] = species: Homo sapiens; assay: Effect on DNA binding assessed as binding to DA12:DAc12 synthetic oligo sequence code by measuring fluorescence quenching due to GC base pairs next to bulge in bulge binding assay; outline: as §1
[10] = species: Homo sapiens; assay: Effect on slipped DNA synthesis assessed as enhanced synthesis at 40 uM relative to control
[11] = molecular target: DNA polymerase I Klenow fragment (Escherichia coli) (UniProt P00582); assay: Induction of slipped DNA synthesis assessed as incorporation of [32P]TMP at 40 uM
[12] = Effect on DNA binding assessed as binding to HT3TGTA synthetic oligo sequence code by measuring fluorescence stimulation due to AT base pairs next to bulge in bulge binding assay; design: species or system Homo sapiens; outline: as §1
[13] = Effect on DNA binding assessed as binding to HT4AGTT synthetic oligo sequence code by measuring fluorescence stimulation due to AT base pairs next to bulge in bulge binding assay; design: species or system Homo sapiens; outline: as §1
[14] = Effect on DNA binding assessed as binding to HT3AGCTT synthetic oligo sequence code by measuring fluorescence stimulation due to AT base pairs next to bulge in bulge binding assay; design: species or system Homo sapiens; outline: as §1
[15] = Effect on DNA binding assessed as binding to HT3AGT synthetic oligo sequence code by measuring fluorescence stimulation due to AT base pairs next to bulge in bulge binding assay; design: species or system Homo sapiens; outline: as §1
[16] = Effect on DNA binding assessed as binding to HT3AT synthetic oligo sequence code by measuring fluorescence stimulation due to AT base pairs next to bulge in bulge binding assay; design: species or system Homo sapiens; outline: as §1
[17] = Effect on DNA binding assessed as binding to HT3GGTC synthetic oligo sequence code by measuring fluorescence quenching due to GC base pairs next to bulge in bulge binding assay; design: species or system Homo sapiens; outline: as §1
[18] = Effect on DNA binding assessed as binding to HT3GTTG synthetic oligo sequence code by measuring fluorescence quenching due to GC base pairs next to bulge in bulge binding assay; design: species or system Homo sapiens; outline: as §1
[19] = Effect on DNA binding assessed as binding to HT3CGTC synthetic oligo sequence code by measuring fluorescence quenching due to GC base pairs next to bulge in bulge binding assay; design: species or system Homo sapiens; outline: as §1
[20] = Effect on DNA binding assessed as binding to HT3GGTA synthetic oligo sequence code by measuring fluorescence quenching due to GC base pairs next to bulge in bulge binding assay; design: species or system Homo sapiens; outline: as §1
[21] = Effect on DNA binding assessed as binding to HT3AGTC synthetic oligo sequence code by measuring fluorescence quenching due to GC base pairs next to bulge in bulge binding assay; design: species or system Homo sapiens; outline: as §1

pKd [1] | pKd [2] | pKd [3] | pKd [6] | pKd [7] | pKd [8] | Activity [9] | Activity [10] | Activity [11] | pKd [12] | pKd [13] | pKd [14] | pKd [15] | pKd [16] | pKd [17] | pKd [18] | pKd [19] | further results | SMILES
6.96 | 5.85 | 6.82 | 6.89 | 6.10 | 6.80 | inactive | 15.7 | 37000 cpm | 6.26 | 6.62 | 5.77 | 5.39 | 4.89 | 6.80 | 6.52 | 6.77 | pKd [4]: 5.71; pKd [5]: 6.59 | CN[C@H]1[C@@H](O[C@@H]2c3cc4ccccc4cc3[C@@H]3[C@H]2CC[C@@]32C(=O)C=Cc3ccc(OC)cc32)O[C@H](C)[C@H](O)[C@@H]1O
6.85 | 6.66 | 6.62 | 7.10 | 6.22 | 6.96 | inactive | 31.8 | 75000 cpm | 5.95 | 6.96 | 5.68 | 5.08 | 5.00 | 7.00 | 6.80 | 6.82 | pKd [20]: 6.54; pKd [21]: 6.54 | CN[C@H]1[C@@H](O[C@H]2c3cc4ccccc4cc3[C@H]3[C@@H]2CC[C@]32C(=O)C=Cc3ccc(OC)cc32)O[C@H](C)[C@H](O)[C@@H]1O
